Data taken from ChEMBL document CHEMBL4680377, “Discovery of a Novel Series of Pyridone-Based EP3 Antagonists for the Treatment of Type 2 Diabetes” (ACS Med Chem Lett, 2021).
Converted amounts (≈) assume the structure as drawn.

Experiments:
[1] = AUClast in Sprague-Dawley rat at 10 mg/kg, po measured up to 24 hrs by LC-MS/MS analysis; format: ADME, organism-based; set-up: route oral, dose 10 mg/kg, time <=24; details: in vivo
Outline: (§1)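 Sprague-Dawley rats, n = 3 per route, sampled over 24 h. Full PK: iv 2 mg/kg in 20% HPbCD with po 10 mg/kg given either in 0.5% HPMC or in 20% HPbCD, depending on study. Fast PK: po only, 10 mg/kg in 0.5% HPMC.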

[2] = Kinetic solubility of compound in PBS buffer; format: physicochemical; details: read-out: Kinetic_solubility
[3] = Metabolic stability in rat liver microsomes assessed as intrinsic clearance half life; format: ADME, Microsome
[4] = Plasma protein binding in human; format: ADME, cell-free; details: read-out: PPB (converted)
[5] = Apparent permeability across apical to basolateral side in dog MDCK cells; format: ADME, cell-based, Canis lupus familiaris
[6] = Cmax in Sprague-Dawley rat at 10 mg/kg, po measured up to 24 hrs by LC-MS/MS analysis; format: ADME, organism-based; set-up: route oral, dose 10 mg/kg, time <=24; details: in vivo; outline: as §1
[7] = Half life in Sprague-Dawley rat at 10 mg/kg, po measured up to 24 hrs by LC-MS/MS analysis; format: ADME, organism-based; details: in vivo; outline: as §1
[8] = Metabolic stability in human liver microsomes assessed as intrinsic clearance half life; format: ADME, Microsome
[9] = Volume of distribution at steady state in Sprague-Dawley rat at 2 mg/kg, iv measured up to 24 hrs by LC-MS/MS analysis; format: ADME, organism-based; details: in vivo, read-out: Vdss; outline: as §1
[10] = biological target: T1, Prostaglandin E2 receptor EP3 subtype (Rattus norvegicus, UniProt P34980); test: Binding affinity to rat EP3
T1 sequence (P34980 whole entry): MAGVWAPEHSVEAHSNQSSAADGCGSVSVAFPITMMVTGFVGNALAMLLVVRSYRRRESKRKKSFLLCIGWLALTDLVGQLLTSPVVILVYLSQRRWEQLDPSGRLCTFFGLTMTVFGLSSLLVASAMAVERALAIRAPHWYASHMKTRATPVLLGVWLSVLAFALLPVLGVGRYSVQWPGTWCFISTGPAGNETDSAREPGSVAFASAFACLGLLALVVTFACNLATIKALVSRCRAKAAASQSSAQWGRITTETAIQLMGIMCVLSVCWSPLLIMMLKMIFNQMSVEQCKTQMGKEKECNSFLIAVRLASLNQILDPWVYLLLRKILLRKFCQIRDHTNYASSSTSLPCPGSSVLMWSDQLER

[11] = Plasma protein binding in rat; format: ADME, cell-free; details: read-out: PPB (converted)
[12] = Kinetic solubility of compound at pH 2; format: physicochemical; details: buffer, read-out: Kinetic_solubility
[13] = Clearance in Sprague-Dawley rat at 2 mg/kg, iv measured up to 24 hrs by LC-MS/MS analysis; format: ADME, organism-based; details: in vivo; outline: as §1
[14] = Oral bioavailability in Sprague-Dawley rat at 10 mg/kg measured up to 24 hrs by LC-MS/MS analysis; format: ADME, organism-based; details: in vivo; outline: as §1
[15] = biological target: T2, Prostaglandin E2 receptor EP3 subtype (Homo sapiens, UniProt P43115); test: Antagonist activity at human EP3 expressed in CHO cells assessed as suppression of sulprostone-induced inhibition of forskolin induced cAMP production measured after 30 mins by HTR-FRET assay; format: functional, cell-based
T2 sequence (P43115 whole entry): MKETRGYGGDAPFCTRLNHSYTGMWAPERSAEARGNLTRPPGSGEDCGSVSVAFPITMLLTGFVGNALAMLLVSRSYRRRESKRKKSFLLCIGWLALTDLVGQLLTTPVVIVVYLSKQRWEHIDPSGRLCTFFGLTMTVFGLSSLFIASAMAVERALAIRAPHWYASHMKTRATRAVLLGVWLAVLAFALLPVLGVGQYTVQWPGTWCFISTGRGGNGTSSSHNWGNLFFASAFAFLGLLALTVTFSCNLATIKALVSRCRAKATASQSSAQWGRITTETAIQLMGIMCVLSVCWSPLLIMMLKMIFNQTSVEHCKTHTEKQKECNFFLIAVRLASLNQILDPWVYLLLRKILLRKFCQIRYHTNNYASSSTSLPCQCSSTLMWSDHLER

[16] = biological target: T2, Prostaglandin E2 receptor EP3 subtype; test: Displacement of [3H]-PGE2 from human EP3 expressed in Chem-1 cell membranes incubated for 2 hrs by TopCount scintillation plate reader analysis; set-up: species or system Membrane

Row | Structure (SMILES) | AUC(0-t) at 24 h [1] | solubility kinetic [2] | half-life [3] | fraction unbound [4] | Papp A→B [5] | Cmax [6] | half-life [7] | half-life [8] | Vd [9] | Ki [10] | fraction unbound [11] | solubility kinetic [12] | clearance [13] | bioavailability [14] | IC50 [15] | Ki [16]
1 | CC(C)C(/C=C1\OC(=O)NC1=O)c1ccc(-c2ccc3cccc(F)c3c2)[nH]c1=O (centres undefined) | 159 µg·h/mL | 28 µM (≈ 11.4 µg/mL) | > 3 h | 0.0008 | 9.9 ×10⁻⁶ cm/s | 24600 ng/mL | 4.6 h | > 3 h | 0.23 L/kg | 1 nM | 0.0001 | 8 µM (≈ 3.25 µg/mL) | 1.06 mL/min/kg | 97.7% |  | 
2 | CCn1ncc2c(F)cc(-c3ccc(C(/C=C4\OC(=O)NC4=O)(CC)CC)c(=O)[nH]3)cc21 | 100 µg·h/mL | 30.8 µM (≈ 13.5 µg/mL) | > 3 h | 0.0011 |  | 8740 ng/mL | 9.8 h | > 3 h | 0.24 L/kg |  | 0.0018 | 21.7 µM (≈ 9.51 µg/mL) | 0.93 mL/min/kg | 54.9% |  | 
3 | CC(C)[C@H](C[C@@H]1OC(=O)NC1=O)c1ccc(-c2ccc3cccc(F)c3c2)[nH]c1=O (relative stereo) | 218 µg·h/mL | 21.1 µM (≈ 8.62 µg/mL) | 0.503 h | 0.0032 | 10.8 ×10⁻⁶ cm/s | 44100 ng/mL |  | 2.07 h |  |  | 0.0021 | 25.1 µM (≈ 10.3 µg/mL) |  |  | 27 nM | 8 nM
4 | C/C(=C1/OC(=O)NC1=O)C(c1ccc(-c2ccc3cccc(F)c3c2)[nH]c1=O)C(C)C (centres undefined) | 12.7 µg·h/mL | 17.2 µM (≈ 7.23 µg/mL) | > 3 h |  |  | 1230 ng/mL | 4 h | > 3 h | 1.96 L/kg |  |  | 12.7 µM (≈ 5.34 µg/mL) | 15.6 mL/min/kg | 118% | 39 nM | 17 nM
